{"source": "ChEMBL document CHEMBL1122292", "about": "“Aza analogues of lucanthone: synthesis and antitumor and bactericidal properties” (J Med Chem, 1983)", "format_in_all_cases": "functional, organism-based", "key": {"Candida albicans [1]": {"system": "Candida albicans", "assay": "In vitro antibiotic activity against Candida albicans at 3.6E-8 mol dose; - symbol indicates negative result.", "outline": "(§1)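 Compounds were dissolved in ethyl alcohol at 3–5 × 10⁻⁶ mol/mL. Aliquots of 5, 10 or 20 μL were applied to 6-mm filter disks and dried under a light nitrogen stream. The disks were laid on an agar overlay inoculated with the test organism and incubated at 37 °C for 24 h. Inhibition-zone diameters were then measured.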"}, "Bacillus subtilis": {"system": "Bacillus subtilis", "assay": "In vitro antibiotic activity against Bacillus subtilis ATCC 6633 at 1.8E-8 mol dose; - symbol indicates negative result.", "outline": "as §1"}, "Escherichia coli": {"system": "Escherichia coli", "assay": "In vitro antibiotic activity against Escherichia coli ATCC 10536 at 7.2E-8 mol dose; ++ symbol indicates slight constraint, transient positive result.", "outline": "as §1"}, "Candida albicans [2]": {"system": "Candida albicans", "assay": "In vitro antibiotic activity against Candida albicans at 1.8E-8 mol dose; - symbol indicates negative result.", "outline": "as §1"}, "Staphylococcus aureus [3]": {"system": "Staphylococcus aureus", "assay": "In vitro antibiotic activity against Staphylococcus aureus ATCC 6358P at 3.6E-8 mol dose; +/- symbol indicates slightly positive result.", "outline": "as §1"}, "Staphylococcus aureus [4]": {"system": "Staphylococcus aureus", "assay": "In vitro antibiotic activity against Staphylococcus aureus ATCC 6358P at 7.2E-8 mol dose; +/- symbol indicates slightly positive result.", "outline": "as §1"}, "Candida albicans [5]": {"system": "Candida albicans", "assay": "In vitro antibiotic activity against Candida albicans at 7.2E-8 mol dose; - symbol indicates negative result.", "outline": "as §1"}, "Staphylococcus aureus [6]": {"system": "Staphylococcus aureus", "assay": "In vitro antibiotic activity against Staphylococcus aureus ATCC 6358P at 1.8E-8 mol dose; +/- symbol indicates slightly positive result.", "outline": "as §1"}}, "data": [{"smiles": "CCN(CC)CCCNc1nc(C)cc2nc3ccccc3c(O)c12", "values": [{"measurement": "Antibiotic activity", "setting": "Candida albicans [1]", "result": "Negative result"}, {"measurement": "Antibiotic activity", "setting": "Bacillus subtilis", "result": "Negative result"}, {"measurement": "Antibiotic activity", "setting": "Escherichia coli", "result": "slight constraint, transient positive result"}, {"measurement": "Antibiotic activity", "setting": "Candida albicans [2]", "result": "Negative result"}, {"measurement": "Antibiotic activity", "setting": "Staphylococcus aureus [3]", "result": "+/-"}, {"measurement": "Antibiotic activity", "setting": "Staphylococcus aureus [4]", "result": "+/-"}, {"measurement": "Antibiotic activity", "setting": "Candida albicans [5]", "result": "Negative result"}, {"measurement": "Antibiotic activity", "setting": "Staphylococcus aureus [6]", "result": "+/-"}]}]}
